In ChEMBL document CHEMBL5131470, “Structure-activity and structure-property relationship studies of spirocyclic chromanes with antimalarial activity” (Bioorg Med Chem, 2022):
Converted amounts (≈) assume the structure as drawn.

Columns and labels:
[1] = Aqueous solubility of the compound at pH 6.5; details: aqueous solution
[2] = Octanol-water distribution coefficient, logD of the compound at pH 7.4 by HPLC-based analysis; format: physicochemical
Plasmodium falciparum = test: Antimalarial activity against chloroquine-resistant Plasmodium falciparum Dd2 assessed as inhibition of parasite growth incubated for 72 hrs by SYBR green I-based DNA quantification assay; format: functional, organism-based; details: Dd2, 72 h
[3] = Octanol-water distribution coefficient, logD of the compound at pH 3 by HPLC-based analysis; format: physicochemical
[4] = Cytotoxicity against human HepG2 cells assessed as reduction in cell viability incubated for 48 hrs by MTS assay; format: toxicity, cell-based
Method in brief: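 HepG2 human hepatoma cells were seeded at 2,500 cells/well in 384-well plates and incubated 24 h. Serial compound dilutions (0–40 μM range) were added, then cells were incubated a further 48 h.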

[5] = Selectivity index, ratio of EC50 for cytotoxicity against human HepG2 cells to EC50 for antimalarial activity against chloroquine-resistant Plasmodium falciparum Dd2; format: toxicity, cell-based; details: read-out: Ratio EC50
Method in brief: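 Human HepG2 hepatoma cells were seeded at 2,500 cells/well and grown 24 h. Serial dilutions of compound (0–40 μM) were then added for another 48 h. […] SI = EC50(HepG2)/EC50(Dd2).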

[6] = Aqueous solubility of the compound at pH 2 by HPLC analysis; format: physicochemical; details: aqueous solution
Method in brief: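 Aqueous solubility was measured at pH 2.0 with an in-house HPLC assay. Values are reported as bins: ≤10 μM, 10–20 μM, 20–40 μM, 40–80 μM and ≥80 μM.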

In the case of CCN1CCC2(CCc3ccc4ccccc4c3O2)CC1, the solubility [1] is reported as ≤ 10 µM, the logD [2] is reported as 2.88 and the EC50 (Plasmodium falciparum) is reported as 550 nM. The logD [3] was 2.17, the EC50 at 48 h [4] was > 20000 nM and the selectivity ratio [5] was > 52.1. For the same compound, the solubility [6] was ≤ 10 µM.

With O=C(Cc1ccc(F)c(F)c1)N1CCC2(CC1)CC(O)c1ccc3ccccc3c1O2 (centres undefined) the logD [2] was 2.46, the EC50 (Plasmodium falciparum) was > 2500 nM and the logD [3] was 2.04. For the same compound, the EC50 at 48 h [4] was 5000 nM and the selectivity ratio [5] was < 1.

With O=C1CC2(CCN(C(=O)Cc3ccc(F)c(F)c3)CC2)Oc2c1ccc1ccccc21 the solubility [1] was ≤ 10 µM, the logD [2] was 4.03 and the EC50 (Plasmodium falciparum) was > 2500 nM. The logD [3] was 4, the EC50 at 48 h [4] was 18000 nM and the selectivity ratio [5] was < 3.6.

Compound O=C1C[C@@]2(CCCN(CCc3ccc(F)c(F)c3)C2)Oc2c1ccc1ccccc21 has an EC50 (Plasmodium falciparum) of 330 nM, an EC50 at 48 h [4] of 14000 nM and a selectivity ratio [5] of 34.2.

For O=C1CC2(CCN(Cc3ccccc3)CC2)Oc2c1ccc1ccccc21, the EC50 (Plasmodium falciparum) was > 2500 nM, the EC50 at 48 h [4] was 11000 nM and the selectivity ratio [5] was 4.

Work on O=C1CC2(CCN(CCc3ccccc3)CC2)Oc2c1ccc1ccccc21 yielded an EC50 (Plasmodium falciparum) of 530 nM, an EC50 at 48 h [4] of 8000 nM and a selectivity ratio [5] of 14.

In the case of O[C@@H]1CC2(CCN(C[C@H](O)c3ccc(F)c(F)c3)CC2)Oc2c1ccc1ccccc21, the EC50 (Plasmodium falciparum) is reported as 1060 nM, the EC50 at 48 h [4] is reported as 17000 nM and the selectivity ratio [5] is reported as 16.

In the case of OC1CC2(CCNCC2)Oc2c1ccc1ccccc21 (centres undefined), the solubility [1] is reported as ≤ 10 µM, the logD [2] is reported as 2.46 and the EC50 (Plasmodium falciparum) is reported as 510 nM. For the same compound, the logD [3] was 2.04, the EC50 at 48 h [4] was > 20000 nM and the selectivity ratio [5] was > 54.5. The solubility [6] was 40 µM (≈ 10.8 µg/mL).

For CCN1CCC2(CCc3ccc4c(c3O2)CCCC4)CC1, the EC50 (Plasmodium falciparum) was > 2500 nM, the EC50 at 48 h [4] was 5000 nM and the selectivity ratio [5] was < 1.

Work on OC(CN1CCC2(CC1)CC(O)c1ccc3ccccc3c1O2)c1ccc(Cl)c(Cl)c1 (centres undefined) yielded an EC50 (Plasmodium falciparum) of 1840 nM.

Compound O=C1C[C@]2(CCCN(CCc3ccc(F)c(F)c3)C2)Oc2c1ccc1ccccc21 has an EC50 (Plasmodium falciparum) of 1840 nM, an EC50 at 48 h [4] of 10000 nM and a selectivity ratio [5] of 5.8.

For c1ccc2c3c(ccc2c1)CCC1(CCNCC1)O3, the solubility [1] was 20 µM (≈ 5.07 µg/mL), the logD [2] was 2.33 and the EC50 (Plasmodium falciparum) was > 2500 nM. For the same compound, the logD [3] was 1.97, the EC50 at 48 h [4] was > 20000 nM and the selectivity ratio [5] was 4. The solubility [6] was 40 µM (≈ 10.1 µg/mL).

For OC1CC2(CCN(CCc3ccccc3)CC2)Oc2c1ccc1ccccc21 (centres undefined), the EC50 (Plasmodium falciparum) was 320 nM, the EC50 at 48 h [4] was > 20000 nM and the selectivity ratio [5] was > 68.9.

With O=C(CN1CCC2(CC1)CC(O)c1ccc3ccccc3c1O2)c1ccc(F)c(F)c1 (centres undefined) the solubility [1] was 20 µM (≈ 8.47 µg/mL), the logD [2] was 0.89 and the EC50 (Plasmodium falciparum) was > 2500 nM. For the same compound, the logD [3] was 1.53, the EC50 at 48 h [4] was 33000 nM and the selectivity ratio [5] was < 6.7. For the same compound, the solubility [6] was 20 µM (≈ 8.47 µg/mL).

Fc1ccc(CCN2CCC3(C=Cc4ccc5ccccc5c4O3)CC2)cc1F showed an EC50 (Plasmodium falciparum) of 1980 nM, an EC50 at 48 h [4] of 13000 nM and a selectivity ratio [5] of 7.2.

Compound OC1CC2(CCN(CCCc3ccccc3)CC2)Oc2c1ccc1ccccc21 (centres undefined) has an EC50 (Plasmodium falciparum) of 650 nM, an EC50 at 48 h [4] of 1000 nM and a selectivity ratio [5] of 2.

With O[C@@H](CN1CCC2(CC1)C[C@H](O)c1ccc3ccccc3c1O2)c1ccc(F)c(F)c1 the EC50 (Plasmodium falciparum) was 1290 nM, the EC50 at 48 h [4] was > 20000 nM and the selectivity ratio [5] was > 15.

In the case of C1=CC2(CCNCC2)Oc2c1ccc1ccccc21, the EC50 (Plasmodium falciparum) is reported as 490 nM, the EC50 at 48 h [4] is reported as > 20000 nM and the selectivity ratio [5] is reported as > 45.6.

With OC1CC2(CCN(Cc3ccccc3)CC2)Oc2c1ccc1ccccc21 (centres undefined) the EC50 (Plasmodium falciparum) was 930 nM, the EC50 at 48 h [4] was 6000 nM and the selectivity ratio [5] was 5.7.

In the case of O=C1CC2(CCN(CCCc3ccccc3)CC2)Oc2c1ccc1ccccc21, the EC50 (Plasmodium falciparum) is reported as 480 nM, the EC50 at 48 h [4] is reported as > 20000 nM and the selectivity ratio [5] is reported as > 36.5.

For c1ccc(CN2CCC3(CCc4ccc5ccccc5c4O3)CC2)cc1, the EC50 (Plasmodium falciparum) was > 2500 nM, the EC50 at 48 h [4] was > 20000 nM and the selectivity ratio [5] was 4.

In the case of CCN1CCC2(CC1)CC(=O)c1ccc3ccccc3c1O2, the solubility [1] is reported as ≥ 80 µM, the logD [2] is reported as 2.19 and the EC50 (Plasmodium falciparum) is reported as > 2500 nM. For the same compound, the logD [3] was 1.65, the EC50 at 48 h [4] was 18000 nM and the selectivity ratio [5] was 4.7. For the same compound, the solubility [6] was ≥ 80 µM.

Compound O=C1C[C@@]2(CCCNC2)Oc2c1ccc1ccccc21 has an EC50 (Plasmodium falciparum) of 630 nM, an EC50 at 48 h [4] of 5000 nM and a selectivity ratio [5] of 9.

In the case of O=C(CN1CCC2(CCc3ccc4ccccc4c3O2)CC1)c1ccc(F)c(F)c1, the solubility [1] is reported as 20 µM (≈ 8.15 µg/mL), the EC50 (Plasmodium falciparum) is reported as > 2500 nM and the EC50 at 48 h [4] is reported as > 20000 nM. It also gave a solubility [6] of 20 µM (≈ 8.15 µg/mL).

With O=C1C[C@]2(CCCNC2)Oc2c1ccc1ccccc21 the EC50 (Plasmodium falciparum) was 1200 nM, the EC50 at 48 h [4] was 4000 nM and the selectivity ratio [5] was 2.4.

In the case of O=C(Cc1ccc(F)c(F)c1)N1CCC2(CCc3ccc4ccccc4c3O2)CC1, the logD [2] is reported as 4.04, the EC50 (Plasmodium falciparum) is reported as > 2500 nM and the logD [3] is reported as 4.02. The EC50 at 48 h [4] was 5000 nM and the selectivity ratio [5] was < 1.
